# Measurements from paper PMC7415516 (Clinical genitourinary cancer, 2020).
# Read-outs that look alike come from different tables or passages of the source.
# What was measured:
# patients with mCRPC = details: sequence of ENZ followed by AA, cited from earlier work
# [1] = tested on: patients with mCRPC previously treated with enzalutamide; assay: Phase 2 open label study: PSA response, time to progression, overall survival; format: in vivo, human
# Method in brief: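 Open-label trial in men aged 18 or older with progressive mCRPC after more than three 28-day enzalutamide cycles, split into pre- and post-docetaxel cohorts. Oral dosing without routine steroids: 150 mg twice daily titrated to 450 mg twice daily, later amended to 750 mg, then 600 mg, once daily. PSA response was a ≥50% drop from baseline at 12 weeks (PCWG2). Radiographic progression by modified RECIST 1.1. Kaplan-Meier time to progression and overall survival.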
# [2] = tested on: patients with mCRPC previously treated with enzalutamide; assay: Toxicity evaluation, adverse events graded by CTCAE version 4.0; format: in vivo, human
# Method in brief: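 Adverse events in enrolled mCRPC patients were graded per NCI CTCAE v4.0 during oral dosing: twice-daily titration to 450 mg, later 750 mg or 600 mg once daily. A related Grade 3 event held treatment until recovery to Grade 1 or baseline. Investigator-discretion reductions were allowed for low-grade events. Drug was stopped for Grade 4 events, a delay over 6 weeks, or more than 2 reductions.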
# [3] = Pharmacokinetic analysis, plasma concentrations by LC-MS/MS, noncompartmental; format: in vivo, human; details: for half-life / Cmax / Tmax / Vd/F: male, human, plasma; for Vd/F: Vz/F
# CYP17 lyase = details: cited from earlier work
# [4] = tested on: enzalutamide-resistant cell lines (e.g. C4–2, C4–2B, MR49C, MR49F); details: established enzalutamide-resistant cell lines; cited from earlier work
# [5] = tested on: CRPC cell lines MR49F, MDA-PCA-133, LNCaP; details: MDA-PCA-133, LNCaP (AR F876L, H874Y, T877A); cited from earlier work
# patients with CRPC [6] = details: cited from earlier work; for PSA response rate: treatment naïve patients, daily cumulative doses of 600 mg or greater
# patients with CRPC [7] = details: phase 1 study, once daily dosing; cited from earlier work
# [8] = N = 17, attribution at least possible
# [9] = 600 mg oral, C1D1 (n=4), first dose
# [10] = 600 mg oral, C2D1 (n=4), steady-state
# [11] = 750 mg oral, C1D1 (n=3), first dose
# [12] = 750 mg oral, C2D2 (n=l), steady-state
# [13] = po, 600 mg, 600 mg oral, C1D1 (n=4), first dose
# [14] = po, 600 mg, 600 mg oral, C2D1 (n=4), steady-state
# [15] = po, 750 mg, 750 mg oral, C1D1 (n=3), first dose
# [16] = po, 750 mg, 750 mg oral, C2D2 (n=l), steady-state
smiles,measurement,setting,value
"CC(=O)O[C@H]1CC[C@@]2(C)C(=CC[C@@H]3[C@@H]2CC[C@]2(C)C(c4cccnc4)=CC[C@@H]32)C1 [AA, abiraterone acetate]",PSA response rate,patients with mCRPC; ref 39,3%
same,PSA response rate,patients with mCRPC; ref 40,8%
CC(C)[C@](O)(c1ccc2cc(OC(F)F)c(OC(F)F)cc2c1)c1c[nH]nn1 [Seviteronel],rate of significant PSA response (≥ 50% decrease in baseline serum PSA),"[1]; all 17 patients, after 12 weeks of seviteronel, PCWG2 criteria",6%
same,patients having documented PSA progression per PCWG2,[1]; of 17 patients,8 patients
same,minimal decline in PSA,"[1]; one patient, pre-chemotherapy cohort, 750 mg once daily reduced to 450 mg once daily, after 11 weeks",15%
same,"Blurred Vision, All Grades (Gr 1–3)",[2]; [8],4 (24) No. Patients (%)
same,"Blurred Vision, Grade 1",[2]; [8],3 (18) No. Patients (%)
same,"Blurred Vision, Grade 2",[2]; [8],1 (6) No. Patients (%)
same,"Blurred Vision, Grade 3",[2]; [8],0 (0) No. Patients (%)
same,"Concentration Impairment, All Grades (Gr 1–3)",[2]; [8],14 (82) No. Patients (%)
same,"Concentration Impairment, Grade 1",[2]; [8],9 (53) No. Patients (%)
same,"Concentration Impairment, Grade 2",[2]; [8],4 (24) No. Patients (%)
same,"Concentration Impairment, Grade 3",[2]; [8],1 (6) No. Patients (%)
same,"Dizziness, All Grades (Gr 1–3)",[2]; [8],6 (35) No. Patients (%)
same,"Dizziness, Grade 1",[2]; [8],3 (18) No. Patients (%)
same,"Dizziness, Grade 2",[2]; [8],1 (6) No. Patients (%)
same,"Dizziness, Grade 3",[2]; [8],2 (12) No. Patients (%)
same,"Edema (limbs), All Grades (Gr 1–3)",[2]; [8],3 (18) No. Patients (%)
same,"Edema (limbs), Grade 1",[2]; [8],2 (12) No. Patients (%)
same,"Edema (limbs), Grade 2",[2]; [8],1 (6) No. Patients (%)
same,"Edema (limbs), Grade 3",[2]; [8],0 (0) No. Patients (%)
same,"Fall, All Grades (Gr 1–3)",[2]; [8],3 (18) No. Patients (%)
same,"Fall, Grade 1",[2]; [8],1 (6) No. Patients (%)
same,"Fall, Grade 2",[2]; [8],1 (6) No. Patients (%)
same,"Fall, Grade 3",[2]; [8],1 (6) No. Patients (%)
same,"Fatigue, All Grades (Gr 1–3)",[2]; [8],11 (65) No. Patients (%)
same,"Fatigue, Grade 1",[2]; [8],3 (18) No. Patients (%)
same,"Fatigue, Grade 2",[2]; [8],8 (47) No. Patients (%)
same,"Fatigue, Grade 3",[2]; [8],0 (0) No. Patients (%)
same,"Gait Disturbance, All Grades (Gr 1–3)",[2]; [8],3 (18) No. Patients (%)
same,"Gait Disturbance, Grade 1",[2]; [8],3 (18) No. Patients (%)
same,"Gait Disturbance, Grade 2",[2]; [8],0 (0) No. Patients (%)
same,"Gait Disturbance, Grade 3",[2]; [8],0 (0) No. Patients (%)
same,"Hypotension, All Grades (Gr 1–3)",[2]; [8],4 (24) No. Patients (%)
same,"Hypotension, Grade 1",[2]; [8],1 (6) No. Patients (%)
same,"Hypotension, Grade 2",[2]; [8],2 (12) No. Patients (%)
same,"Hypotension, Grade 3",[2]; [8],1 (6) No. Patients (%)
same,"Malaise, All Grades (Gr 1–3)",[2]; [8],3 (18) No. Patients (%)
same,"Malaise, Grade 1",[2]; [8],0 (0) No. Patients (%)
same,"Malaise, Grade 2",[2]; [8],3 (18) No. Patients (%)
same,"Malaise, Grade 3",[2]; [8],0 (0) No. Patients (%)
same,"Nausea, All Grades (Gr 1–3)",[2]; [8],9 (53) No. Patients (%)
same,"Nausea, Grade 1",[2]; [8],7 (41) No. Patients (%)
same,"Nausea, Grade 2",[2]; [8],0 (0) No. Patients (%)
same,"Nausea, Grade 3",[2]; [8],2 (12) No. Patients (%)
same,"Presyncope, All Grades (Gr 1–3)",[2]; [8],3 (18) No. Patients (%)
same,"Presyncope, Grade 1",[2]; [8],0 (0) No. Patients (%)
same,"Presyncope, Grade 2",[2]; [8],3 (18) No. Patients (%)
same,"Presyncope, Grade 3",[2]; [8],0 (0) No. Patients (%)
same,"Tremor, All Grades (Gr 1–3)",[2]; [8],10 (59) No. Patients (%)
same,"Tremor, Grade 1",[2]; [8],9 (53) No. Patients (%)
same,"Tremor, Grade 2",[2]; [8],1 (6) No. Patients (%)
same,"Tremor, Grade 3",[2]; [8],0 (0) No. Patients (%)
same,"Vomiting, All Grades (Gr 1–3)",[2]; [8],3 (18) No. Patients (%)
same,"Vomiting, Grade 1",[2]; [8],3 (18) No. Patients (%)
same,"Vomiting, Grade 2",[2]; [8],0 (0) No. Patients (%)
same,"Vomiting, Grade 3",[2]; [8],0 (0) No. Patients (%)
same,Grade 4 adverse events related to study treatment,[2]; in vivo,No Grade 4 adverse events related to the study treatment were reported
same,number of Grade 3 adverse events,[2]; in vivo,nine
same,Concentration impairment Grade 2 or higher,[2]; of 17 patients,5 patients
same,patients with CNS toxicities that contributed to treatment discontinuation,[2]; of 17 patients,nine
same,diarrhea,[2]; patients receiving 750 mg once daily,not reported
same,tolerability,"[2]; twice daily 450 mg or once daily 600/750 mg, without oral steroids",not generally well tolerated
same,AUC/D (dose-normalized),[3]; [9],55.1 ± 7.21 mg·h/L/mg
same,Cmax/D (dose-normalized),[3]; [9],6.77 ± 3.20 mg/L/mg
same,CL/F,"[3]; 600 mg oral, C1D1 (n=4), first dose, Dose/AUCinf",18.4 ± 2.50 L/h
same,AUC/D (dose-normalized),[3]; [10],92.3 ± 9.94 mg·h/L/mg
same,Cmax/D (dose-normalized),[3]; [10],7.76 ± 1.93 mg/L/mg
same,CL/F,"[3]; 600 mg oral, C2D1 (n=4), steady-state, Dose/AUCtau",10.9 ± 1.32 L/h
same,AUC/D (dose-normalized),[3]; [11],58.9 ± 2.87 mg·h/L/mg
same,Cmax/D (dose-normalized),[3]; [11],6.82 ± 2.54 mg/L/mg
same,CL/F,"[3]; 750 mg oral, C1D1 (n=3), first dose, Dose/AUCinf",17.0 ± 0.84 L/h
same,AUC/D (dose-normalized),[3]; [12],84.6 mg·h/L/mg
same,Cmax/D (dose-normalized),[3]; [12],7.53 mg/L/mg
same,CL/F,"[3]; 750 mg oral, C2D2 (n=l), steady-state, Dose/AUCtau",11.8 L/h
same,increase of dose-normalized steady-state AUCτ over first dose AUCINF,"[3]; 6 patients, p=0.001",61%
same,"dose-normalized CMAX, mean",[3]; Cycle 1,6.79 µg/L/mg
same,dose-normalized first dose AUCINF,[3]; first dose,56.7 µg·h/L/mg
same,half-life,"[3]; oral, mean first dose half-life, 48-hr sampling window, range 7.9 – 23.5 hr",13.9 h
same,Cmax,[3]; [13],4070 ± 1920 ng/mL
same,Cmax,[3]; [14],4660 ± 1160 ng/mL
same,half-life,"[3]; po, 600 mg, T1/2, 600 mg oral, C1D1 (n=4), first dose",16.4 ± 4.78 h
same,half-life,"[3]; po, 600 mg, T1/2, 600 mg oral, C2D1 (n=4), steady-state",14.8 ± 5.94 h
same,Tmax,[3]; [13],2 h
same,Tmax,[3]; [14],5 ± 2.58 h
same,Vd/F,[3]; [13],438 ± 146 L
same,Vd/F,[3]; [14],229 ± 77.7 L
same,Cmax,[3]; [15],5110 ± 1900 ng/mL
same,Cmax,[3]; [16],5650 ng/mL
same,half-life,"[3]; po, 750 mg, T1/2, 750 mg oral, C1D1 (n=3), first dose",10.5 ± 4.35 h
same,half-life,"[3]; po, 750 mg, T1/2, 750 mg oral, C2D2 (n=l), steady-state",18.3 h
same,Tmax,[3]; [15],2 ± 1.7 h
same,Tmax,[3]; [16],2 h
same,Vd/F,[3]; [15],260 ± 121 L
same,Vd/F,[3]; [16],312 L
same,time to reach 97% steady-state,[3]; once daily dosing,69.5 h
same,expected accumulation above first-dose,[3]; once daily dosing until steady-state,43%
same,increase of steady-state dose-normalized CMAX over Cycle 1,[3]; p=0.44,20%
same,start of apparent monophasic elimination post dose,[3]; single oral dose 600mg or 750mg with food,2 to 4 h
same,"dose-normalized CMAX, mean",[3]; steady-state,8.16 µg/L/mg
same,dose-normalized steady-state AUCτ,[3]; steady-state,91.3 µg·h/L/mg
same,selectivity towards the CYP17 lyase over hydroxylase,CYP17 lyase,approximately 10 fold
same,potency compared with AA,[4],more potent than AA
same,efficacy in in vivo models,[5],effective
same,PSA declines of 50% or greater,"patients with CRPC [6]; 450 mg twice daily, patients who had previously received ENZ",2 of 7
same,response rate,"patients with CRPC [6]; pre-treated patients, Phase I study once daily dosing",0%
same,PSA response rate,patients with CRPC [6]; once daily dosing (N=9),33%
same,PSA response rate,patients with CRPC [6]; twice daily dosing (N=26),11%
same,patients experiencing fatigue,patients with CRPC [7],71%
same,patients with blurry vision,patients with CRPC [7],33%
same,patients with dizziness,patients with CRPC [7],52%
